Reference: publication PMC8458252 (Circulation. Heart failure, 2021)
pIC50: −log10 of the molar value. Each block holds one compound with its values, some of them ahead of it.

Tests used:
[1] = test system: PDE1A; conditions: read-out: IC50 for PDE1A; cited from earlier work
[2] = test system: plasma cGMP and cAMP levels; assay: Plasma cAMP and cGMP by LC/MS/MS in HFrEF patients; format: in vivo, human; conditions: baseline versus 2 hours after dosing
Outline: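 HFrEF patients received one oral dose of test compound (10, 30 or 90 mg) or placebo. Plasma was sampled at baseline and 2 h post-dose and stored frozen. cAMP and cGMP were measured by a validated LC/MS/MS method with quantitation limits of 20 to 5000 […].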

[3] = test system: HFrEF patients; assay: Echo-Doppler hemodynamics, baseline versus 2 hours post-dose, in HFrEF patients; format: in vivo, human
Outline: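 Single oral dose (10, 30 or 90 mg, or placebo; randomised 3:1; n=9/dose) in fasted HFrEF patients. Transthoracic 2D Doppler echo at baseline and 120 ± 15 min, read blinded in a core lab. Cuff BP/HR taken at imaging. Outputs: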

[4] = Plasma pharmacokinetics after single oral dose in HFrEF patients; format: in vivo, human
Outline: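 After a single oral liquid dose (10, 30 or 90 mg) in fasted HFrEF patients, plasma was drawn pre-dose and at 5, 15, 30, 45, 90 and 120 min on Day 1, and again on Day 5. Parameters: AUC 0–2 h, Cmax, Tmax, lag time. Half-life was estimated from Day 5 levels relative to peak. Data analysed by two-way repeated-measures ANOVA.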

[5] = test system: HFrEF patients; assay: Tolerability / adverse events in HFrEF patients; format: in vivo, human
Outline: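 In a blinded, placebo-controlled study, stable HFrEF patients on guideline therapy were randomised 3:1 in sequential cohorts. Each received one oral liquid dose (10, 30 or 90 mg) or placebo after an ≥8 h fast. Monitoring ran 5 h post-dose, with a follow-up visit on Day 5 ± 1 (exam, ECG, blood and urine labs). Adverse events were recorded at each visit per protocol.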

[6] = test system: PDE1C; conditions: read-out: IC50 for PDE1C; cited from earlier work
[7] = test system: PDE5; conditions: cited from earlier work
[8] = test system: PDE1; conditions: cited from earlier work
[9] = test system: HFrEF patients; assay: Supine and orthostatic blood pressure and heart rate in HFrEF patients; format: in vivo, human
Outline: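 Fasted HFrEF patients were randomised 3:1 to one oral liquid dose (10, 30 or 90 mg) or placebo. Supine BP and HR were taken by automated cuff every 10 min from 30 min pre-dose to 120 min post-dose, then every 30 min to 5 h. Orthostatic readings were taken at 60 ± 5 and 240 ± 15 min and on Day 5, after 1, 3 and 5 min standing. Time course versus placebo by ANCOVA; orthostatic change by ANOVA.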

[10] = test system: HFrEF patients; assay: 12-lead ECG QTc and Holter arrhythmia monitoring in HFrEF patients; format: in vivo, human
Outline: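 HFrEF patients fasted ≥8 h took one oral liquid dose of test compound (10, 30 or 90 mg) or placebo, randomised 3:1. 12-lead ECG at baseline, 120 ± 15 min post-dose and Day 5 ± 1. Continuous bedside telemetry plus Holter recording. Holter gave hourly supraventricular and ventricular runs and ectopic-beat burden versus pre-dose.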

[11] = test system: PDE3; conditions: cited from earlier work
[12] = test system: rats; conditions: cited from earlier work

drug level as % of peak concentration ([4]; after five days, at each dose): 2-3% | time at which peak concentration was achieved ([4]; after oral dosing): ≤ 45 min | half-life ([4]; human, plasma, oral): ~1320 min | Tmax ([4]; human, plasma, po, 90 mg): 45 to 66 min
SMILES: CN1C(=O)c2c(nn(Cc3ccc(-c4cccc(F)n4)cc3)c2Nc2ccccc2)N2C1=N[C@@H]1CCC[C@@H]12 [ITI-214]
pIC50 [1]: 10.46 | plasma cAMP level [2]: did not significantly change | plasma cGMP level [2]: did not significantly change | median change in PWRi (mean LV power index) ([3]; 10 mg, baseline to 120 minutes): 0.018 (IQR 0.122) Watts/mL^2·10^4 | median rise in cardiac output ([3]; 10 mg, baseline to 120 minutes): 0.717 L/min | E/E’ ([3]; 30 mg): small rise | change in systemic vascular resistance ([3]; 30 mg, baseline to 120 minutes): −564 dynes·s/cm^−5 | median change in PWRi (mean LV power index) ([3]; 30 mg, baseline to 120 minutes): 0.143 (IQR 0.154) Watts/mL^2·10^4 | median rise in cardiac output ([3]; 30 mg, baseline to 120 minutes): 0.830 L/min | change in systemic vascular resistance ([3]; 90 mg, baseline to 120 minutes): −370 dynes·s/cm^−5 | median change in PWRi (mean LV power index) ([3]; 90 mg, baseline to 120 minutes): 0.083 (IQR 0.126) Watts/mL^2·10^4 | median rise in cardiac output ([3]; 90 mg, baseline to 120 minutes): 0.666 L/min | percent increase in cardiac output ([3]; 90 mg, pre versus post dose): 18% | percent increase in mPWRi ([3]; 90 mg, pre versus post dose): 33% | total LV afterload (Ea) ([3]; all doses): significantly reduced | end-diastolic volume ([3]; baseline to 120 minutes): little effect | isovolumic relaxation time ([3]; baseline to 120 minutes): little effect | feeling hot, share of subjects ([5]; 27 subjects treated): 7% | headache, share of subjects ([5]; 27 subjects treated): 7% | hypotension, share of subjects ([5]; 27 subjects treated): 11% | orthostatic hypotension, share of subjects ([5]; 27 subjects treated): 11% | parosmia, share of subjects ([5]; 27 subjects treated): 15% | taste disorder, share of subjects ([5]; 27 subjects treated): 7% | subjects with mild adverse events ([5]; all ITI-214 doses): 11 of the 27 subjects | serious adverse events ([5]; any time in the study): no serious adverse events | tolerability ([5]; single dose): well-tolerated | pIC50 [6]: 10.46 | selectivity for PDE1 over PDE5 [7]: 19,000 fold | potency relative to either Lu-compound (more potent) ([8]; versus LuAF41228 and LuAF58027): > 1000 x | diastolic BP change ([9]; over 2 hours post-dose, each dose): declined | increase in heart rate ([9]; single oral dose 10-90 mg): 5-9 bpm | orthostatic SBP changes versus placebo ([9]; upon standing): No SBP changes were significantly different | change in QTc ([10]; 10 mg, 120 minutes post-dose versus baseline): 1 ± 9 ms | change in QTc ([10]; 10 mg, Day 5 versus baseline): -13 ± 17 ms | change in QTc ([10]; 30 mg, 120 minutes post-dose versus baseline): -4 ± 18 ms | change in QTc ([10]; 30 mg, Day 5 versus baseline): -19 ± 22 ms | change in QTc ([10]; 90 mg, 120 minutes post-dose versus baseline): -4 ± 24 ms | change in QTc ([10]; 90 mg, Day 5 versus baseline): -16 ± 19 ms | arrhythmia outcomes (Holter) ([10]; compared to pre-dosing): no clinical change | selectivity for PDE1 over PDE3 [11]: 94,000 fold

SMILES: CCC(CC)Nc1ncnc2c(OC)c(OC)ccc12 [LuAF41228]
lowering of blood pressure [12]: ≥ 15 mmHg

SMILES: CCOC(=O)C1=C[C@]2(CC)CCCN3CCc4c(n1c1ccccc41)[C@@H]32 [vinpocetine, reference compound]
PDE1 inhibitor potency relative to ITI-214 (less potent) [8]: < 10^6
